“And” between values parts separate entries of the source, which are not always exact repeats. Equal values may be shown once.
Molecular target: Protein farnesyltransferase subunit beta/geranylgeranyltransferase type-1 subunit alpha (Mus musculus, UniProt Q61239+Q8K2I1)
Assay: Anchorage-independent growth of transformed NIH3T3 cells in soft agar
Procedure, shortened: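 Transformed NIH-3T3 cells grown in soft agar; colonies photographed by video camera and counted; IC50 calculated from colony counts.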

- IC50: 5 nM and 5.2 nM
SMILES: O=C(NCCCn1ccnc1)C1CN(C2c3ccc(Cl)cc3CCc3cc(Br)cnc32)CCN1C(=O)NC1CCCCC1 (stereo unspecified) [4-(3-bromo-8-chloro-6,11-dihydro-5H-benzo[5,6]cyclohepta[1,2-b]pyridin-11-yl)-piperazine-1,2-dicarboxylicacid 1-cyclohexylamide 2-[(3-imidazol-1-yl-propyl)-amide]]

— BindingDB's records for doi:10.1016/j.bmcl.2005.10.070 (Pharmacopeia, 2005)
